Results on 15 molecules are retold here after ChEMBL document CHEMBL1255169, “Synthesis, structure-affinity relationships, and radiolabeling of selective high-affinity 5-HT4 receptor ligands as prospective imaging probes for positron emission tomography” (J Med Chem, 2010).

The source made the active and inactive calls. No cut-off for these calls is given here.

Assay [1] deals with T1, 5-hydroxytryptamine receptor 4 (Homo sapiens, UniProt Q13639). In words: Displacement of [3H]GR113808 from human recombinant 5HT4 receptor expressed in HEK293 cells. The assay is classed as cell-based. In general terms: Loss of bound radioactivity is the signal in a displacement assay; it reports binding, not function.
Assay [2] addresses T1, 5-hydroxytryptamine receptor 4. In words: Inverse agonist activity at 5HT4 receptor expressed in HEK293/L9 cells by cAMP assay. In kind it is functional, cell-based. For orientation: cAMP levels reflect the balance of adenylyl cyclase and phosphodiesterase activity.
The target is the same in assay [3]. In words: Agonist activity at 5HT4 receptor expressed in HEK293/L9 cells by cAMP assay. In kind it is functional, cell-based.
Assay [4] has the same target. Kind of assay: Antagonist activity at 5HT4 receptor expressed in HEK293/L9 cells by cAMP assay. In kind it is functional, cell-based.
Assay [5] addresses 5-hydroxytryptamine receptor 4 (Cavia porcellus, UniProt O70528). In words: Displacement of [3H]GR113808 from 5HT4 receptor in guinea pig striatal membranes. In kind it is cell membranes, Striatum, Membrane.
In assay [6] the target is 5-hydroxytryptamine receptor 1D (Homo sapiens, UniProt P28221). In words: Binding affinity to human 5-HT1D receptor.
For assay [7], the target named is 5-hydroxytryptamine receptor 2B (Homo sapiens, UniProt P41595). Kind of assay: Binding affinity to human 5-HT2B receptor.
Assay [8] has as its target T2, 5-hydroxytryptamine receptor 2C (Homo sapiens, UniProt P28335).
T2 sequence (P28335 whole entry): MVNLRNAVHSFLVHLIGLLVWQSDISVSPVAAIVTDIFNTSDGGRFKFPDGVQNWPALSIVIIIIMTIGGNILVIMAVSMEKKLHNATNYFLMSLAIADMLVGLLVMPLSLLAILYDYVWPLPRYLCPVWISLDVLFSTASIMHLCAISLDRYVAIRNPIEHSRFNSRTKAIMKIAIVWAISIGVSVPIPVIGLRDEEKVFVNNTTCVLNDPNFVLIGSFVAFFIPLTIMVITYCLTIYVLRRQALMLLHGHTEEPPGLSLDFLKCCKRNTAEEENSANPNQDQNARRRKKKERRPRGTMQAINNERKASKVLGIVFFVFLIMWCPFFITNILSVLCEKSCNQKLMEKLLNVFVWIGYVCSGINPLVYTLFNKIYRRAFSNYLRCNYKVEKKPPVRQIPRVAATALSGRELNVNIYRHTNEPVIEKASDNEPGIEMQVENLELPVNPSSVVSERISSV
In words: Binding affinity to human 5-HT2C receptor.

The target of assay [9] is T3, Alpha-1A adrenergic receptor (Homo sapiens, UniProt P35348).
T3 sequence (P35348 whole entry): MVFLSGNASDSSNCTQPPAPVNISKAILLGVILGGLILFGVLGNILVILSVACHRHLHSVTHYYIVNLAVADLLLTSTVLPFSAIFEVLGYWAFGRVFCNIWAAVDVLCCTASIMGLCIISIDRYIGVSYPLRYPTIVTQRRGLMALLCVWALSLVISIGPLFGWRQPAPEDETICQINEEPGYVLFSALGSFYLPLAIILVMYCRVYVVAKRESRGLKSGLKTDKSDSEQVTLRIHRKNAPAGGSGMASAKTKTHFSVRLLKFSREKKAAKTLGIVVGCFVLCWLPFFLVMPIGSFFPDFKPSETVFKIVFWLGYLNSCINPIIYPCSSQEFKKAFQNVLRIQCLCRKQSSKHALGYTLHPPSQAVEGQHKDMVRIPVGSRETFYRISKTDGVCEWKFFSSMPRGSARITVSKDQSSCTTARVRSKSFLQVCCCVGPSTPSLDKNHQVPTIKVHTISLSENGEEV
In words: Binding affinity to human adrenergic alpha1A receptor.

For assay [10], the target named is T4, Alpha-1B adrenergic receptor (Homo sapiens, UniProt P35368).
T4 sequence (P35368 whole entry): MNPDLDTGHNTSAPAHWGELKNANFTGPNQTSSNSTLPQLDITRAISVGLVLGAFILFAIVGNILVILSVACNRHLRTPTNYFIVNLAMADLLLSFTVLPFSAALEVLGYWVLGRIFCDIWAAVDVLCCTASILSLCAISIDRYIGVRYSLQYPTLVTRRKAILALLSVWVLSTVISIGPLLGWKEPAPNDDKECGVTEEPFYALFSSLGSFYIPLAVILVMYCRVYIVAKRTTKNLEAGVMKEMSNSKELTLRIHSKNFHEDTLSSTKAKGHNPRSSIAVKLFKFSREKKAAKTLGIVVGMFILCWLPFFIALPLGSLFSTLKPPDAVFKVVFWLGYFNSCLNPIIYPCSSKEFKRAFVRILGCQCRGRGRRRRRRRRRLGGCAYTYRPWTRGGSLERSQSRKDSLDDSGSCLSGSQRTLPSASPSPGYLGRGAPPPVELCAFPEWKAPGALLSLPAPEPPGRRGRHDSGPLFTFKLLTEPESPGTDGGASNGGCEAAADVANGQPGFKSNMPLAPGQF
Kind of assay: Binding affinity to human adrenergic Alpha-1B receptor.

Assay [11] deals with T5, Alpha-2B adrenergic receptor (Homo sapiens, UniProt P18089).
T5 sequence (P18089 whole entry): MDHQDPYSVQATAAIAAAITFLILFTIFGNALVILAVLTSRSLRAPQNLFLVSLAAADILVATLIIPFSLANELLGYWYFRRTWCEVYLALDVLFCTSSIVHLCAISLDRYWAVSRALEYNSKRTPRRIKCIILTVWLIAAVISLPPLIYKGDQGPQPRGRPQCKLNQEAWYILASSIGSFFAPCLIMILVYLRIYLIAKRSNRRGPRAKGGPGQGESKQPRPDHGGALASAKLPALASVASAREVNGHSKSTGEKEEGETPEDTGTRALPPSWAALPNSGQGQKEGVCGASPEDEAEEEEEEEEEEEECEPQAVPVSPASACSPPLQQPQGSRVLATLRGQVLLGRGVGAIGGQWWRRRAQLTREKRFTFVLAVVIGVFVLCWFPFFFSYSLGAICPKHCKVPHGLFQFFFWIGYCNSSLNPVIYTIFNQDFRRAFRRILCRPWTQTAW
In words: Binding affinity to human adrenergic alpha2B receptor. The method, boiled down:
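Radioligand binding run by the NIMH Psychoactive Drug Screening Program as part of a broad receptor and binding-site panel, which included α1A, α1B, α1D and α2A–C subtypes. Affinity is expressed as Ki.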

The target in assay [12] is T6, Alpha-2C adrenergic receptor (Homo sapiens, UniProt P18825).
T6 sequence (P18825 whole entry): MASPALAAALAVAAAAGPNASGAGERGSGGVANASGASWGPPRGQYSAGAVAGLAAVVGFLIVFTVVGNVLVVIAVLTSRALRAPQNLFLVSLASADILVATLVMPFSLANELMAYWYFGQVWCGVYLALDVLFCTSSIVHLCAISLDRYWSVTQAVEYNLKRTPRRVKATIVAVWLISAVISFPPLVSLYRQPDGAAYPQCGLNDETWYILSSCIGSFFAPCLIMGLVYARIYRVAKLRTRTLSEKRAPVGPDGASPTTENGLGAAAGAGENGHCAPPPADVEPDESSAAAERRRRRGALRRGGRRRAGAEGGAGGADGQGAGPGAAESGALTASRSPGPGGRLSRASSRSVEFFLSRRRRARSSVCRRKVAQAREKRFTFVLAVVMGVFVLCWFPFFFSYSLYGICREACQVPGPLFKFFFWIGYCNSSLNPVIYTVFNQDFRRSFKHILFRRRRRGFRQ
Kind of assay: Binding affinity to human adrenergic Alpha-2C receptor.

For assay [13], the target named is Sigma non-opioid intracellular receptor 1 (Rattus norvegicus, UniProt Q9R0C9). Kind of assay: Binding affinity to rat sigma 1 receptor.
Assay [14] is described as follows: Binding affinity to rat sigma 2 receptor.
The target in another assay is D(2) dopamine receptor (Rattus norvegicus, UniProt P61169). In words: Binding affinity to rat dopamine D2 receptor.
The next assay addresses D(3) dopamine receptor (Rattus norvegicus, UniProt P19020). In words: Binding affinity to rat dopamine D3 receptor.
The target of another assay is T7, D(4) dopamine receptor (Rattus norvegicus, UniProt P30729).
T7 sequence (P30729 whole entry): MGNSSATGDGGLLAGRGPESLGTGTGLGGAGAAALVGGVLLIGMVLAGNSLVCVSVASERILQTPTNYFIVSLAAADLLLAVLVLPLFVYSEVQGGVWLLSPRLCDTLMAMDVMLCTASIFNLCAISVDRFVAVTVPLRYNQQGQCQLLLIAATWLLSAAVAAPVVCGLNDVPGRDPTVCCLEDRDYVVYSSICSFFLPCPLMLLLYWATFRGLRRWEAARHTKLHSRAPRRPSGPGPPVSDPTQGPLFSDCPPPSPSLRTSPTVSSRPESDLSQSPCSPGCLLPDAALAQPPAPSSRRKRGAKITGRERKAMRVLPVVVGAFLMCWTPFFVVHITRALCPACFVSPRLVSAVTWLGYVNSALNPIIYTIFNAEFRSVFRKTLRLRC
Kind of assay: Binding affinity to rat dopamine D4 receptor.

The target of a further assay is Histamine H3 receptor (Cavia porcellus, UniProt Q9JI35). Kind of assay: Binding affinity to guinea pig histamine H3 receptor.
Sequence of Histamine H3 receptor (Q9JI35 whole entry): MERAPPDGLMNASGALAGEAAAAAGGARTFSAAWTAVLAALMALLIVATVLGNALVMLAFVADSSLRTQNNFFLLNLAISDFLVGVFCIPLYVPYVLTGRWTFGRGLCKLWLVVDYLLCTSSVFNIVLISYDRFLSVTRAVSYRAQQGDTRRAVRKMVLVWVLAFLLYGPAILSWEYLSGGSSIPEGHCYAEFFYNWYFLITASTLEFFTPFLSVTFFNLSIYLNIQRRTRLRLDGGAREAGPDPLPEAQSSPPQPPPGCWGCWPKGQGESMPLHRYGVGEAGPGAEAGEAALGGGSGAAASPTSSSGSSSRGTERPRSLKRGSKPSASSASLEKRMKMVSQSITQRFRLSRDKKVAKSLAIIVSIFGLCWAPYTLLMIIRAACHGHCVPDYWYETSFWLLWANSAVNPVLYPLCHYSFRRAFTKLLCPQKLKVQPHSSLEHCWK

T1 sequence (Q13639 whole entry): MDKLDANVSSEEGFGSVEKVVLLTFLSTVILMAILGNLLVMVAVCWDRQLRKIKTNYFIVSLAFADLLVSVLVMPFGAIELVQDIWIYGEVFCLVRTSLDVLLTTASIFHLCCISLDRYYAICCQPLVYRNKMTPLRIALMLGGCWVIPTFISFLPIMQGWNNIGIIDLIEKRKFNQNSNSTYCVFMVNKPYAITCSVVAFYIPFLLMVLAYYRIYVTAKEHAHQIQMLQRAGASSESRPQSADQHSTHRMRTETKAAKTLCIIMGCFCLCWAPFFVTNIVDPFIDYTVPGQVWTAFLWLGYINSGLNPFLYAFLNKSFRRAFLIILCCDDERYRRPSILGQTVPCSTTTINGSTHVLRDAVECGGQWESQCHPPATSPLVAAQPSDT
Sequence of 5-hydroxytryptamine receptor 4 (Cavia porcellus, UniProt O70528) (O70528 whole entry): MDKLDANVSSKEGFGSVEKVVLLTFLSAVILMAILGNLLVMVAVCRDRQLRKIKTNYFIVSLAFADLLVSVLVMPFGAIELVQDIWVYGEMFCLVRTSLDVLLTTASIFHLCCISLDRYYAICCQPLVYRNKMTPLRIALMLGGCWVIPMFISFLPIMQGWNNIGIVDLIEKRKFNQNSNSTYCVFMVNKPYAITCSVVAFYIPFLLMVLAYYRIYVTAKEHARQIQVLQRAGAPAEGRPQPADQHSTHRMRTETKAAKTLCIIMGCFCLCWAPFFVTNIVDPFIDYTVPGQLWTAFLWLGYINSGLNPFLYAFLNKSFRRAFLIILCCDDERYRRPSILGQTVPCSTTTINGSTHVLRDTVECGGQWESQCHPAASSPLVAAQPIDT
Sequence of 5-hydroxytryptamine receptor 2B (P41595 whole entry): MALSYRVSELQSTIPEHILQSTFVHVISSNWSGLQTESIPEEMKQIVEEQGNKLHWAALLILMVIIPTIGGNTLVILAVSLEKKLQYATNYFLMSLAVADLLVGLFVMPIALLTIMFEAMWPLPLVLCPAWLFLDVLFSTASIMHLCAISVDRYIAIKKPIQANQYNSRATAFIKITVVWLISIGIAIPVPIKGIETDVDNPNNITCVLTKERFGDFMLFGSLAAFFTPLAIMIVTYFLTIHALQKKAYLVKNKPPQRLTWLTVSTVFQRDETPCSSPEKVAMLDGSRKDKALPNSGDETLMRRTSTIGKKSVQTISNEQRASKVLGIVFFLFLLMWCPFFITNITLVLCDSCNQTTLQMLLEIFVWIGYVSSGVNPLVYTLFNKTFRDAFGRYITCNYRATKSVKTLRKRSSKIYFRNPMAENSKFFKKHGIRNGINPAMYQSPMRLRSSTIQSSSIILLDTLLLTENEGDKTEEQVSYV
Sequence of D(2) dopamine receptor (P61169 whole entry): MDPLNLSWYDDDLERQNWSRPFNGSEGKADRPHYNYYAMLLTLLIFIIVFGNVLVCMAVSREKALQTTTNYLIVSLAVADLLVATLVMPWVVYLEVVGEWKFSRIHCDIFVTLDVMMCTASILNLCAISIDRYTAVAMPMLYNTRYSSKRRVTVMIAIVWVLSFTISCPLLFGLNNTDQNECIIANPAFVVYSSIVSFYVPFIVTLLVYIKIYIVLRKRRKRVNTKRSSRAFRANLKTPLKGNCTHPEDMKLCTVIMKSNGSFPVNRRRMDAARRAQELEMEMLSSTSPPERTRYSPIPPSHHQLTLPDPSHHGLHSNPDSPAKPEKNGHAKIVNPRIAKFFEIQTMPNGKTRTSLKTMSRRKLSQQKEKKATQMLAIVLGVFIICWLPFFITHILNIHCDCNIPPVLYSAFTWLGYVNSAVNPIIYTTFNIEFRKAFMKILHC
Sequence of 5-hydroxytryptamine receptor 1D (P28221 whole entry): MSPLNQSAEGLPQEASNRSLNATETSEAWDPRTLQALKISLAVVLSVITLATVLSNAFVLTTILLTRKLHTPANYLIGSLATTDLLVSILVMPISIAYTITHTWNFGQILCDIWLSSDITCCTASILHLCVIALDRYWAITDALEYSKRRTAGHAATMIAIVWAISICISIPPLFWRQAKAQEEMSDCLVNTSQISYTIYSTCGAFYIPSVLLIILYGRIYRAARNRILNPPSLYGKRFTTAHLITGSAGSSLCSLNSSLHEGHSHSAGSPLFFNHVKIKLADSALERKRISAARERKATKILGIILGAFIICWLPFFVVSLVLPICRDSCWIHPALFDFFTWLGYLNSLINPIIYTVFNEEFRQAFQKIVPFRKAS
Sequence of D(3) dopamine receptor (P19020 whole entry): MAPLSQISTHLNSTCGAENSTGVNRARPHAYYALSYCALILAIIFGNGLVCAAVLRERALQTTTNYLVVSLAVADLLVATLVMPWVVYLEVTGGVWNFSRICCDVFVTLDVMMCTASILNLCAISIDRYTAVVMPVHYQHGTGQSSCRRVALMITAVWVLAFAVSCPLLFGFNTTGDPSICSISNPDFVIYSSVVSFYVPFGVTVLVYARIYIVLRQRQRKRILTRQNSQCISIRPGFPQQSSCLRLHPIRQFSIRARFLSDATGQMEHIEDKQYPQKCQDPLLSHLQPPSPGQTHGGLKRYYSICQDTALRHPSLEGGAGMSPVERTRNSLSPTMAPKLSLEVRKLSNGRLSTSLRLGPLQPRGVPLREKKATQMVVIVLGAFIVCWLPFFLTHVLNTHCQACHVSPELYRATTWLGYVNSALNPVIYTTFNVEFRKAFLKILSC
Sequence of Sigma non-opioid intracellular receptor 1 (Q9R0C9 whole entry): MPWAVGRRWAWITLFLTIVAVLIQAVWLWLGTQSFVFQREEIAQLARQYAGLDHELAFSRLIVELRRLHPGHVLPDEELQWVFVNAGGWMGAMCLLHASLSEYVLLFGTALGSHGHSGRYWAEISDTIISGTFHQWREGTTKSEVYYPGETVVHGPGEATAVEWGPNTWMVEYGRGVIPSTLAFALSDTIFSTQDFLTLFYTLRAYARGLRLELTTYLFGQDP

The Ki is a measure of affinity in units of concentration, obtained from inhibition or displacement. The EC50 is the concentration at which the effect is half-maximal. Higher therefore signals a less potent agent. With `CCCCN1CCC(COC(=O)c2cc(C#N)c(NC)c3c2OCCO3)CC1`, the Ki in assay [1] is 0.037 µM. In [2], the Efficacy result is “Active”. In assay [3], this molecule showed an EC50 of 0.0158 µM.

In the case of `CCCCN1CCC(CNC(=O)c2ccc(N)c(OC)c2)CC1`, the Ki in assay [1] amounted to 8.66 µM.

`CCCCN1CCC(COC(=O)c2cc(C)c(N)c3c2OCCO3)CC1`: the Ki in [1] came out at 0.0063 µM. For the same molecule, the Efficacy result in [4] is “Active”.

On to `CCCCN1CCC(COC(=O)c2ccc(N)c(OCCF)c2)CC1`, for which the results for the inhibition constant (Ki) in assay [5] and in assay [1] were 0.000215 µM and 0.011 µM, respectively.

Turning to `CCCN1CCC(COC(=O)c2ccc(N)c(OC)c2)CC1`, the inhibition constant Ki in assay [5] is 0.000901 µM; in assay [1] it was 0.017 µM.

Consider `CCCCN1CCC(COC(=O)c2ccc(N)c3c2OCCO3)CC1`, for which the Ki in assay [1] was determined as 0.0014 µM. In addition, the Efficacy result in assay [4] is “Active”.

Turning to `CCCCCN1CCC(COC(=O)c2ccc(N)c(OC)c2)CC1`, the inhibition constant (Ki) in assay [1] was found to be 0.012 µM.

Turning to `CCCCN1CCC(COC(=O)c2cc(I)c(NC)c3c2OCCO3)CC1`, the inhibitory constant (Ki) in [1] is 0.0074 µM. In addition, the Efficacy entry in assay [2] is “Active”. The half-maximal effective concentration (EC50) in assay [3] is 0.02 µM.

Turning to `CCCCN1CCC(COC(=O)c2cc(I)c(N)c3c2OCCO3)CC1`, the affinity in assay [5], expressed as Ki, was 0.0002 µM.

With `CCCCN1CCC(COC(=O)c2cc(Br)c(NC)c3c2OCCO3)CC1`, the inhibition constant Ki in assay [1] amounted to 0.0045 µM. In assay [2], the Efficacy entry is “Active”. The concentration for a half-maximal effect (EC50) in assay [3] was 0.01 µM.

On to `CCCCN1CCC(COC(=O)c2ccc(N)c(OCF)c2)CC1`, for which the Ki in assay [5] is 0.000334 µM; in [1], 0.017 µM.

Consider `CCCCN1CCC(COC(=O)c2cc(C#N)c(N)c3c2OCCO3)CC1`, for which the values for the Ki in [5] and in assay [1] were 0.00045 µM and 0.033 µM, respectively.

In the case of `CCCCN1CCC(COC(=O)c2cc([N+](=O)[O-])c(N)c3c2OCCO3)CC1`, the Ki in assay [1] is 0.0078 µM.

On to `CCCCN1CCC(COC(=O)c2cc(F)c(N)c3c2OCCO3)CC1`, for which the Ki in assay [5] is 0.000334 µM; in [1], 0.0021 µM; in assay [6] it was 2.86 µM; in assay [7], 0.168 µM; in [8] it was 8.36 µM; in assay [9] it was 0.0876 µM. Besides, the inhibition constant (Ki) in [10] turned out to be 9.08 µM; in assay [11] it was 0.773 µM; in assay [12], 0.593 µM; in assay [13], 0.055 µM; in [14], 0.0129 µM; on D(2) dopamine receptor it was 0.615 µM. Besides, the inhibitory constant (Ki) turned out to be 1.01 µM on D(3) dopamine receptor, 0.316 µM at D(4) dopamine receptor and 5.04 µM at Histamine H3 receptor. In addition, the Efficacy result in assay [2] is “Active”. This molecule also showed an EC50 in assay [3] of 0.00589 µM.

Take `CCCCN1CCC(COC(=O)c2ccc(NC)c3c2OCCO3)CC1`: the inhibition constant Ki in [1] worked out at 0.0091 µM. The Efficacy result in [2] was “Active”. The molecule also showed a 50% effective concentration (EC50) in assay [3] of 0.00891 µM.
